# Assay results from ChEMBL document CHEMBL1165969, “Synthesis and cytotoxicity of novel indirubin-5-carboxamides” (Bioorg Med Chem, 2010).
# Key:
# [1] = molecular target: Platelet-derived growth factor receptor alpha (Homo sapiens) (UniProt P16234); experiment: Inhibition of PDGFRalpha assessed as residual activity at 10 uM after 80 mins by microplate scintillation counting
# [2] = molecular target: Proto-oncogene tyrosine-protein kinase receptor Ret (Homo sapiens) (UniProt P07949); experiment: Inhibition of RET assessed as residual activity at 10 uM after 80 mins by microplate scintillation counting
# Outline: (§1)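 Kinase profiling was outsourced to a contract laboratory as a panel of 30 protein kinases. Each compound was tested at two concentrations, and residual kinase activity was recorded.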
# [3] = molecular target: Ribosomal protein S6 kinase beta-1 (Homo sapiens) (UniProt P23443); experiment: Inhibition of p70S6K1 assessed as residual activity at 10 uM after 80 mins by microplate scintillation counting; outline: as §1
# [4] = molecular target: Vascular endothelial growth factor receptor 2 (Homo sapiens) (UniProt P35968); experiment: Inhibition of VEGFR2 assessed as residual activity at 1 uM after 80 mins by microplate scintillation counting; outline: as §1
# [5] = molecular target: Vascular endothelial growth factor receptor 3 (Homo sapiens) (UniProt P35916); experiment: Inhibition of VEGFR3 assessed as residual activity at 10 uM after 80 mins by microplate scintillation counting; outline: as §1
# [6] = molecular target: Vascular endothelial growth factor receptor 3 (Homo sapiens) (UniProt P35916); experiment: Inhibition of VEGFR3 assessed as residual activity at 1 uM after 80 mins by microplate scintillation counting; outline: as §1
# [7] = molecular target: Aurora kinase B (Homo sapiens) (UniProt Q96GD4); experiment: Inhibition of Aurora B assessed as residual activity at 1 uM after 80 mins by microplate scintillation counting
# [8] = molecular target: Serine/threonine-protein kinase B-raf (Homo sapiens) (UniProt P15056); experiment: Inhibition of B-Raf assessed as residual activity at 10 uM after 80 mins by microplate scintillation counting
# [9] = molecular target: Serine/threonine-protein kinase B-raf (Homo sapiens) (UniProt P15056); experiment: Inhibition of B-Raf assessed as residual activity at 1 uM after 80 mins by microplate scintillation counting
# [10] = molecular target: T1, Cyclin-dependent kinase 1/cyclin B1 (Homo sapiens) (UniProt P06493+P14635); experiment: Inhibition of CDK1/Cyclin B1 assessed as residual activity at 10 uM after 80 mins by microplate scintillation counting; format: protein-complex assay
# [11] = molecular target: T1, Cyclin-dependent kinase 1/cyclin B1 (Homo sapiens); experiment: Inhibition of CDK1/Cyclin B1 assessed as residual activity at 1 uM after 80 mins by microplate scintillation counting; format: protein-complex assay
# [12] = molecular target: T2, Cyclin-dependent kinase 2/cyclin A (Homo sapiens) (UniProt P24941+P20248+P78396); experiment: Inhibition of CDK2/Cyclin A assessed as residual activity at 10 uM after 80 mins by microplate scintillation counting; format: protein-complex assay
# [13] = molecular target: T2, Cyclin-dependent kinase 2/cyclin A (Homo sapiens); experiment: Inhibition of CDK2/Cyclin A assessed as residual activity at 1 uM after 80 mins by microplate scintillation counting; format: protein-complex assay
# [14] = molecular target: T3, Cyclin-dependent kinase 2/cyclin E1 (Homo sapiens) (UniProt P24864+P24941); experiment: Inhibition of CDK2/Cyclin E assessed as residual activity at 10 uM after 80 mins by microplate scintillation counting; format: protein-complex assay
# [15] = molecular target: T3, Cyclin-dependent kinase 2/cyclin E1 (Homo sapiens); experiment: Inhibition of CDK2/Cyclin E assessed as residual activity at 1 uM after 80 mins by microplate scintillation counting; format: protein-complex assay
# [16] = molecular target: T4, Cyclin-dependent kinase 5/CDK5 activator 1 (Homo sapiens) (UniProt Q00535+Q15078); experiment: Inhibition of CDK5/p35 assessed as residual activity at 10 uM after 80 mins by microplate scintillation counting; format: protein-complex assay
# [17] = molecular target: T4, Cyclin-dependent kinase 5/CDK5 activator 1 (Homo sapiens); experiment: Inhibition of CDK5/p35 assessed as residual activity at 1 uM after 80 mins by microplate scintillation counting; format: protein-complex assay
# [18] = molecular target: Serine/threonine-protein kinase Chk1 (Homo sapiens) (UniProt O14757); experiment: Inhibition of CHK1 assessed as residual activity at 1 uM after 80 mins by microplate scintillation counting
# [19] = molecular target: Serine/threonine-protein kinase Chk2 (Homo sapiens) (UniProt O96017); experiment: Inhibition of CHK2 assessed as residual activity at 10 uM after 80 mins by microplate scintillation counting
# [20] = molecular target: Epidermal growth factor receptor (Homo sapiens) (UniProt P00533); experiment: Inhibition of EGFR assessed as residual activity at 10 uM after 80 mins by microplate scintillation counting
# [21] = molecular target: Receptor tyrosine-protein kinase erbB-2 (Homo sapiens) (UniProt P04626); experiment: Inhibition of ERBB2 assessed as residual activity at 10 uM after 80 mins by microplate scintillation counting
# [22] = molecular target: Receptor tyrosine-protein kinase erbB-2 (Homo sapiens) (UniProt P04626); experiment: Inhibition of ERBB2 assessed as residual activity at 1 uM after 80 mins by microplate scintillation counting
# [23] = molecular target: Focal adhesion kinase 1 (Homo sapiens) (UniProt Q05397); experiment: Inhibition of FAK assessed as residual activity at 10 uM after 80 mins by microplate scintillation counting
# [24] = molecular target: Fibroblast growth factor receptor 1 (Homo sapiens) (UniProt P11362); experiment: Inhibition of FGFR1 assessed as residual activity at 1 uM after 80 mins by microplate scintillation counting
# [25] = molecular target: Tyrosine-protein kinase Fgr (Homo sapiens) (UniProt P09769); experiment: Inhibition of FGR assessed as residual activity at 10 uM after 80 mins by microplate scintillation counting
# [26] = molecular target: Receptor-type tyrosine-protein kinase FLT3 (Homo sapiens) (UniProt P36888); experiment: Inhibition of FLT3 assessed as residual activity at 1 uM after 80 mins by microplate scintillation counting
# [27] = molecular target: T5, Glycogen synthase kinase-3 beta (Homo sapiens, UniProt P49841); experiment: Inhibition of GSK3-beta assessed as residual activity at 10 uM after 80 mins by microplate scintillation counting
# Target sequence in this assay (P49841 whole entry, looked up): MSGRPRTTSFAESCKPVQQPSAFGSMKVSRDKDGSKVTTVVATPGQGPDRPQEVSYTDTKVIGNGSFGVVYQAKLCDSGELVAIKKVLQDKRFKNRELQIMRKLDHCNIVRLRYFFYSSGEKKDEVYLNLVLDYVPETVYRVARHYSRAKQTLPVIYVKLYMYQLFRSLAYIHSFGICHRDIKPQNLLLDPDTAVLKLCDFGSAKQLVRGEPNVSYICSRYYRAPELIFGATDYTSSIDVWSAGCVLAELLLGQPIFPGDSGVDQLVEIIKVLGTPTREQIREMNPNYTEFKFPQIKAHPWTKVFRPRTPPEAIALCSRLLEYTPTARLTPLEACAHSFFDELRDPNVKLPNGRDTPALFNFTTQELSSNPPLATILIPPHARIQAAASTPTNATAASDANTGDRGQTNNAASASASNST
# [28] = molecular target: T5, Glycogen synthase kinase-3 beta; experiment: Inhibition of GSK3-beta assessed as residual activity at 1 uM after 80 mins by microplate scintillation counting
# Target sequence in this assay (P49841 whole entry, looked up): as above
# [29] = molecular target: Insulin-like growth factor 1 receptor (Homo sapiens) (UniProt P08069); experiment: Inhibition of IGF1R assessed as residual activity at 10 uM after 80 mins by microplate scintillation counting
# [30] = molecular target: Tyrosine-protein kinase JAK2 (Homo sapiens) (UniProt O60674); experiment: Inhibition of JAK2 assessed as residual activity at 10 uM after 80 mins by microplate scintillation counting
# [31] = molecular target: Mast/stem cell growth factor receptor Kit (Homo sapiens) (UniProt P10721); experiment: Inhibition of KIT assessed as residual activity at 10 uM after 80 mins by microplate scintillation counting
# [32] = molecular target: Mast/stem cell growth factor receptor Kit (Homo sapiens) (UniProt P10721); experiment: Inhibition of KIT assessed as residual activity at 1 uM after 80 mins by microplate scintillation counting
# [33] = molecular target: Muscle, skeletal receptor tyrosine-protein kinase (Homo sapiens) (UniProt O15146); experiment: Inhibition of MUSK assessed as residual activity at 10 uM after 80 mins by microplate scintillation counting
# [34] = Solubility in water by spectrophotometry; format: physicochemical
# [35] = molecular target: T5, Glycogen synthase kinase-3 beta; experiment: Inhibition of GSK3-beta assessed as inhibition of [33Pi] incorporation after 80 mins by microplate scintillation counting
# Target sequence in this assay (P49841 whole entry): as the sequence (P49841 whole entry, looked up) above
# [36] = molecular target: Tyrosine-protein kinase ABL1 (Homo sapiens) (UniProt P00519); experiment: Inhibition of ABL1 assessed as residual activity at 10 uM after 80 mins by microplate scintillation counting
# [37] = molecular target: Tyrosine-protein kinase ABL1 (Homo sapiens) (UniProt P00519); experiment: Inhibition of ABL1 assessed as residual activity at 1 uM after 80 mins by microplate scintillation counting
# [38] = molecular target: Aurora kinase A (Homo sapiens) (UniProt O14965); experiment: Inhibition of Aurora A assessed as residual activity at 10 uM after 80 mins by microplate scintillation counting
# T1 sequence (P06493 whole entry, looked up): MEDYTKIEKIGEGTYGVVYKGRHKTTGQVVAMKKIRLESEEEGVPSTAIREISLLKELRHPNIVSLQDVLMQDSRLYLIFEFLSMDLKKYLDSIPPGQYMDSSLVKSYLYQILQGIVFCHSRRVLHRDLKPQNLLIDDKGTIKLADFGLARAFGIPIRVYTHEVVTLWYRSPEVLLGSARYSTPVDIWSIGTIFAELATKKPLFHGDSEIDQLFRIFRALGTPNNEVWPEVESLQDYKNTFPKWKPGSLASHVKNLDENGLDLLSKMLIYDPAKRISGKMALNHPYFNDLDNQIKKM
# T1 sequence (P14635 whole entry, looked up): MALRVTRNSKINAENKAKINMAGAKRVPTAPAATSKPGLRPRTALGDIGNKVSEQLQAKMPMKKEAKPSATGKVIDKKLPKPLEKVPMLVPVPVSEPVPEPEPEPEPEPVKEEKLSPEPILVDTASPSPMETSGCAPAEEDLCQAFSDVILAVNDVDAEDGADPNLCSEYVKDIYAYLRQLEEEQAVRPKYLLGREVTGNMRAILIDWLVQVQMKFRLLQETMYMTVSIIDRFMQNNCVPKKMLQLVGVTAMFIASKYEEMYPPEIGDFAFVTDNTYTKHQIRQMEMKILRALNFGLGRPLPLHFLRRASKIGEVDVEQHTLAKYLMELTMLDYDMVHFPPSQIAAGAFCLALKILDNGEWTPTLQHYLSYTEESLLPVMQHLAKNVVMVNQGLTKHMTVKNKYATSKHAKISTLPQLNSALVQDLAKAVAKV
# Sequence of Tyrosine-protein kinase ABL1 (Homo sapiens) (P00519 whole entry): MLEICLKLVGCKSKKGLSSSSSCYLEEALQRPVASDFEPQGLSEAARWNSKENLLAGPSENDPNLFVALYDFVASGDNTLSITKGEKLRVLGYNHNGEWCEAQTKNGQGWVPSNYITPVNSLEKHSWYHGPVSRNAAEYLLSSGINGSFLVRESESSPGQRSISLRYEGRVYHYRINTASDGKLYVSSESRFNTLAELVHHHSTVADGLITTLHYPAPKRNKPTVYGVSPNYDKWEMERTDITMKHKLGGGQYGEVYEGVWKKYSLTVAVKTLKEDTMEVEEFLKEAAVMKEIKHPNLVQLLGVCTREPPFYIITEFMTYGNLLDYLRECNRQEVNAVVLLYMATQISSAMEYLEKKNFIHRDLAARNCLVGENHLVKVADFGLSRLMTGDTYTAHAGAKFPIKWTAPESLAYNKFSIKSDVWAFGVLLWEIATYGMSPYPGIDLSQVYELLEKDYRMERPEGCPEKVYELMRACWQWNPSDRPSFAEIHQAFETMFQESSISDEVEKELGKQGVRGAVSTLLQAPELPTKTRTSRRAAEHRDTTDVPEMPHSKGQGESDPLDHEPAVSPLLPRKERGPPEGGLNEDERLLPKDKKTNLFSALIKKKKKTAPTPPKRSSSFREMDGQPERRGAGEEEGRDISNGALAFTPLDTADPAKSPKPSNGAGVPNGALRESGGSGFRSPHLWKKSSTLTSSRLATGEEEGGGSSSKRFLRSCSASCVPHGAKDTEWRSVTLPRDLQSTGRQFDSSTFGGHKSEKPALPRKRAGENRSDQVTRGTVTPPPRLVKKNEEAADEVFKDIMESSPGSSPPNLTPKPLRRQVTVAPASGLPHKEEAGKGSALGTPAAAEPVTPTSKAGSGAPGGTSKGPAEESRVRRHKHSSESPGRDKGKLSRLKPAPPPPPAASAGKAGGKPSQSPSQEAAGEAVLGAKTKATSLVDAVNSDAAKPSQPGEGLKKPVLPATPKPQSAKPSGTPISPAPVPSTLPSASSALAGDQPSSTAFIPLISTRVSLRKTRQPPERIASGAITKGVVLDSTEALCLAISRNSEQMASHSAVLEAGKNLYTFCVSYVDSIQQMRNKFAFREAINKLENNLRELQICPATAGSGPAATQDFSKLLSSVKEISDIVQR
# Sequence of Receptor tyrosine-protein kinase erbB-2 (Homo sapiens) (P04626 whole entry): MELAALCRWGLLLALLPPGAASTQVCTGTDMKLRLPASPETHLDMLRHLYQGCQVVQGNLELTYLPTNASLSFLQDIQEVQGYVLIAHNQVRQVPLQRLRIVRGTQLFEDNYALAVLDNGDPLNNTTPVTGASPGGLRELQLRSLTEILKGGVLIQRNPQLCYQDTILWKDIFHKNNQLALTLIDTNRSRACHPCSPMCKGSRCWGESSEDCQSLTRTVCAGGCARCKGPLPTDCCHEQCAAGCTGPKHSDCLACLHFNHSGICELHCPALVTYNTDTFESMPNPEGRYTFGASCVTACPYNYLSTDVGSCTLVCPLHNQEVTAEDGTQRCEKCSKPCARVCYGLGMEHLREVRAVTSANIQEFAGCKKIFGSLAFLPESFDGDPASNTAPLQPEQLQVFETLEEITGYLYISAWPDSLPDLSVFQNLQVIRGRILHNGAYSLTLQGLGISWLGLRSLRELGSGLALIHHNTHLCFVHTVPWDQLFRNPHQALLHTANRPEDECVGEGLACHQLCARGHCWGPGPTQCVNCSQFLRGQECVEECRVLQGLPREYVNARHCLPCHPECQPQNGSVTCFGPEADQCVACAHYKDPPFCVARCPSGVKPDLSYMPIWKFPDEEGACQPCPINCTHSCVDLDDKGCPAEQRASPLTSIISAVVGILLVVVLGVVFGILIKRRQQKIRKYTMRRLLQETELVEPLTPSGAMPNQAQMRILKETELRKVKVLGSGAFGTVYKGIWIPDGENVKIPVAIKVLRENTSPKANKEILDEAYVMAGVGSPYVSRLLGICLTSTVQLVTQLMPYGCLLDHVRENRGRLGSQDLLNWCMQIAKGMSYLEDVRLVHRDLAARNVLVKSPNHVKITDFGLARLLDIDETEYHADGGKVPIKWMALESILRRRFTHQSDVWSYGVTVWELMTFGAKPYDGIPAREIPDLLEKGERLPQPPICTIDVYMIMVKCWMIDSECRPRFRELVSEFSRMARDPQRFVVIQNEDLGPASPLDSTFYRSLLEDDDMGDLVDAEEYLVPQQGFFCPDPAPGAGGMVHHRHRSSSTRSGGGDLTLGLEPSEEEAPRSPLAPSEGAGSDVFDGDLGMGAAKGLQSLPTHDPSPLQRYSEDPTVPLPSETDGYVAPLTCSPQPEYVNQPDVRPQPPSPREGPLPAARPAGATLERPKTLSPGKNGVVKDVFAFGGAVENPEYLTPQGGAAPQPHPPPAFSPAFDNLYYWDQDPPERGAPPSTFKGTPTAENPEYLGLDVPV
# Sequence of Mast/stem cell growth factor receptor Kit (Homo sapiens) (P10721 whole entry): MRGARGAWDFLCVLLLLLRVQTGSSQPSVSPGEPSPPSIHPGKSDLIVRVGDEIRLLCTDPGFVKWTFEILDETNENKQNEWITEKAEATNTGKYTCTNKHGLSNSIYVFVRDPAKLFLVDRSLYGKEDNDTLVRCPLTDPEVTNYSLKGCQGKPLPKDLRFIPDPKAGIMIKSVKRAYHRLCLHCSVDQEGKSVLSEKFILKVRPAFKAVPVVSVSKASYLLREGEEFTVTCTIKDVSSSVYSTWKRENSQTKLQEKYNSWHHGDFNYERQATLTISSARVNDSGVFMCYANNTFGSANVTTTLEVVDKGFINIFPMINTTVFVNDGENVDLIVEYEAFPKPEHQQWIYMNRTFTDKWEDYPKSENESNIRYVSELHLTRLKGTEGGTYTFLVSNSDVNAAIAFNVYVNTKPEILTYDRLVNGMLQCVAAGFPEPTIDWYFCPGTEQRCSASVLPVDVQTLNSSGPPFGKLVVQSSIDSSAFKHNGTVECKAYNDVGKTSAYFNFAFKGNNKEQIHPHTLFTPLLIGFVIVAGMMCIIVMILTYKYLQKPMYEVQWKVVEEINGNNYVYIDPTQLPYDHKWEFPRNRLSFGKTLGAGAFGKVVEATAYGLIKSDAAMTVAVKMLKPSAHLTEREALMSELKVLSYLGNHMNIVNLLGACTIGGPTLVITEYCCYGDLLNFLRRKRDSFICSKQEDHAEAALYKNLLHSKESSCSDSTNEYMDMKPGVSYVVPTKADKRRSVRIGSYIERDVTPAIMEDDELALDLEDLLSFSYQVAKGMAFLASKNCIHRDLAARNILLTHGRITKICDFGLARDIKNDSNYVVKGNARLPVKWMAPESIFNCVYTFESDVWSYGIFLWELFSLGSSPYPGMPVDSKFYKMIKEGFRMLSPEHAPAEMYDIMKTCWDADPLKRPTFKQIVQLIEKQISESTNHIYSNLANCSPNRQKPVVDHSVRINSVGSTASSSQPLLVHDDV
# Sequence of Serine/threonine-protein kinase Chk1 (Homo sapiens) (O14757 whole entry): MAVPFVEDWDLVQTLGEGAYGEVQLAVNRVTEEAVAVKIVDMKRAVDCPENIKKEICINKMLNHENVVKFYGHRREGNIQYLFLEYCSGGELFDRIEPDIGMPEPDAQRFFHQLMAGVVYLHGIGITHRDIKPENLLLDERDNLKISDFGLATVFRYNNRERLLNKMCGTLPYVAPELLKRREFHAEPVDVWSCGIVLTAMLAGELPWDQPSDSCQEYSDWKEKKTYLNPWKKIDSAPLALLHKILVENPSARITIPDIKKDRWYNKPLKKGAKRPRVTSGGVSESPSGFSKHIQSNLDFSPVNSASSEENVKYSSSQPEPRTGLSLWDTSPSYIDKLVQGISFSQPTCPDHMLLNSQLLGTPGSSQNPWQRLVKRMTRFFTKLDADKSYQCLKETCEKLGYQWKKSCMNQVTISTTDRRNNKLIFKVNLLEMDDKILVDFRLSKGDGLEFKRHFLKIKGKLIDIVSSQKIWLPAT
smiles,measurement,setting,value
CN1CCN(c2ccc(NC(=O)c3ccc4c(c3)/C(=C3/Nc5ccccc5C3=O)C(=O)N4)cc2)CC1,Activity,[1],31%
same,Activity,[2],58%
same,Activity,[3],48%
same,Activity,[4],100%
same,Activity,[5],37%
same,Activity,[6],99%
same,Activity,[7],98%
same,Activity,[8],106%
same,Activity,[9],103%
same,Activity,[10],23%
same,Activity,[11],79%
same,Activity,[12],20%
same,Activity,[13],60%
same,Activity,[14],14%
same,Activity,[15],63%
same,Activity,[16],16%
same,Activity,[17],53%
same,Activity,[18],106%
same,Activity,[19],69%
same,Activity,[20],43%
same,Activity,[21],40%
same,Activity,[22],99%
same,Activity,[23],92%
same,Activity,[24],88%
same,Activity,[25],< 50%
same,Activity,[26],67%
same,Activity,[27],6%
same,Activity,[28],27%
same,Activity,[29],103%
same,Activity,[30],48%
same,Activity,[31],129%
same,Activity,[32],98%
same,Activity,[33],31%
same,solubility,[34],520 µg/mL
same,IC50,[35],100 nM
same,Activity,[36],26%
same,Activity,[37],88%
same,Activity,[38],63%
